The structures appear in SMILES notation.

In general, IC50 refers to the concentration needed to halve the response being measured. A high value points to lower potency. In general, ED50 refers to the midpoint of the dose-response relation. A higher ED50 goes with a need for a large dose.

For assay [1], the system named is Plasmodium falciparum. Description: In vitro antimalarial activity against Plasmodium falciparum HB. The format is functional, organism-based. In a few lines: (§1)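 Parasites kept in continuous culture in human erythrocytes in RPMI 1640 with 25 mM HEPES, 32 mM NaHCO3 and 10% human serum, gassed 3% O2/4% CO2/93% N2. 48-h assay at 2% parasitemia, 0.5% haematocrit, drugs from DMSO stocks diluted in medium, triplicate. [3H]-hypoxanthine added at 24 h, further 24 h at 37 °C, scintillation counting. IC50 by probit interpolation of log dose–response.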

Assay [2] deals with Plasmodium falciparum. Description: In vitro antimalarial activity against chloroquine-resistant Plasmodium falciparum K1. The format is functional, organism-based. The procedure, abridged:
as §1

A further assay relates to Plasmodium yoelii. The assay can be described thus: […] against Plasmodium yoelii NS in peter 4-day assay. The note with it: 96 h, in the assay text read “In vivo” for “In vitro”. The format is functional. In a few lines:
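Male CD-1 mice (n = 5 per dose group) infected ip with 10^6 parasitized erythrocytes in PBS. Oral gavage dosing at time 0 (2 h post-inoculation) and on days 1, 2 and 3, at 25, 10, 3, 1, 0.3 and 0.1 mg/kg. On day 4, Giemsa-stained tail-blood films were read microscopically for parasite density, and ED50 was derived.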

With `CC(C)(C)NCc1ccc(Nc2ccnc3cc(Cl)ccc23)cc1O` [GSK-369796], the IC50 in the assay on Plasmodium falciparum [1] worked out at 30 nM; with Plasmodium falciparum [2] it was 32.8 nM. `CCN(CC)Cc1cc(Nc2ccnc3cc(Cl)ccc23)ccc1O.Cl` yielded an IC50 in the assay on Plasmodium falciparum [2] of 15.1 nM. The ED50 with Plasmodium yoelii is 7.65 mg/kg. For `Oc1cc(Nc2ccnc3cc(Cl)ccc23)ccc1CN1CCCC1`, the IC50 in the assay on Plasmodium falciparum [1] came to 28.4 nM; in the assay on Plasmodium falciparum [2], 21.8 nM.

Regarding `Oc1cc(Nc2ccnc3cc(Cl)ccc23)ccc1CN1CCOCC1`, the IC50 was found to be 97.2 nM with Plasmodium falciparum [1] and 112 nM in the assay with Plasmodium falciparum [2]. `CCCN(CCC)Cc1ccc(Nc2ccnc3cc(Cl)ccc23)cc1O`: the 50% inhibitory concentration (IC50) with Plasmodium falciparum [1] stood at 19.8 nM; in the assay with Plasmodium falciparum [2], 30.6 nM. The like results for `CCNCc1ccc(Nc2ccnc3cc(Cl)ccc23)cc1O` [DESETHYL ISOQUINE] were, in that order, 16.2 nM and 32.4 nM.

As to `Oc1cc(Nc2ccnc3cc(Cl)ccc23)ccc1CN1CCCCC1`, the IC50 in the assay on Plasmodium falciparum [1] was found to be 9.07 nM; in the assay on Plasmodium falciparum [2], 20.3 nM. For `CCCCN(CCCC)Cc1ccc(Nc2ccnc3cc(Cl)ccc23)cc1O` the same measures were 51.9 nM and 37.2 nM. In the assay on Plasmodium yoelii, `CCN(CC)Cc1ccc(Nc2ccnc3cc(Cl)ccc23)cc1O` [ISOQUINE] registered a 50% effective dose (ED50) of 2.65 mg/kg.

For `CC(C)NCc1ccc(Nc2ccnc3cc(Cl)ccc23)cc1O`, the values for the half-maximal inhibitory concentration (IC50) in the assay with Plasmodium falciparum [1] and with Plasmodium falciparum [2] were 20.2 nM and 26.2 nM, respectively. Turning to `CCN(CC)Cc1ccc(Nc2ccnc3cc(Cl)ccc23)cc1O`, in the assay on Plasmodium falciparum [1], inhibition was half-maximal at 9.02 nM (IC50). As to `CN(C)Cc1ccc(Nc2ccnc3cc(Cl)ccc23)cc1O`, the figures for the IC50 in the assay with Plasmodium falciparum [1] and in the assay on Plasmodium falciparum [2] were 14.8 nM and 18.6 nM, respectively.

The record behind these values is ChEMBL document CHEMBL1144904, “Isoquine and related amodiaquine analogues: a new generation of improved 4-aminoquinoline antimalarials” (J Med Chem, 2003).
